Reference: ChEMBL document CHEMBL2385032, “Dual-functional abeo-taxane derivatives destabilizing microtubule equilibrium and inhibiting NF-κB activation” (2013)
Active and inactive are the calls of the source. The calls are words filed in the database; no cut-off is given here.

Assays:
[1] = tested on: HEK-293T; assay: Inhibition of TNF-alpha induced NF-kapppaB activation in HEK293T cells at 2.50 uM incubated 1 hr prior to TNF-alpha addition measured after 18 hrs by luciferase reporter gene assay; assay type: cell-based; settings: Homo sapiens
Method in brief: (§1)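 HEK 293T cells transiently transfected 12 h with pNFκB-luc and pRL-TK, pretreated 1 h with compound (0.31–2.50 μM) or DMSO, then stimulated with TNF-α 25 ng/mL for 18 h; firefly and Renilla luciferase read by dual-luciferase assay. Data from one of three independent experiments.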

[2] = tested on: HEK-293T; assay: Inhibition of TNF-alpha induced NF-kapppaB activation in HEK293T cells at 1.25 uM incubated 1 hr prior to TNF-alpha addition measured after 18 hrs by luciferase reporter gene assay; assay type: cell-based; settings: Homo sapiens; method in brief: as §1
[3] = tested on: HEK-293T; assay: Inhibition of TNF-alpha induced NF-kapppaB activation in HEK293T cells at 0.62 uM incubated 1 hr prior to TNF-alpha addition measured after 18 hrs by luciferase reporter gene assay; assay type: cell-based; settings: Homo sapiens; method in brief: as §1
[4] = tested on: HEK-293T; assay: Inhibition of TNF-alpha induced NF-kapppaB activation in HEK293T cells incubated 1 hr prior to TNF-alpha addition measured after 18 hrs by luciferase reporter gene assay; assay type: cell-based; settings: Homo sapiens; method in brief: as §1
[5] = tested on: HCT-116; assay: Cell cycle arrest in human HCT116 cells assessed as accumulation at G0/G1 phase at 2 uM after 12 hrs by propidium iodide staining-based FACS analysis (reference value: 54.63 to 55.88 %); assay type: functional
[6] = tested on: HCT-116; assay: Cell cycle arrest in human HCT116 cells assessed as accumulation at G0/G1 phase at 1 uM after 12 hrs by propidium iodide staining-based FACS analysis (reference value: 54.63 to 55.88 %); assay type: functional
[7] = tested on: HCT-116; assay: Cell cycle arrest in human HCT116 cells assessed as accumulation at S phase at 2 uM after 12 hrs by propidium iodide staining-based FACS analysis (reference value: 20.48 to 23.62 %); assay type: functional
[8] = tested on: HCT-116; assay: Cell cycle arrest in human HCT116 cells assessed as accumulation at S phase at 1 uM after 12 hrs by propidium iodide staining-based FACS analysis (reference value: 20.48 to 23.62 %); assay type: functional
[9] = tested on: HCT-116; assay: Cell cycle arrest in human HCT116 cells assessed as accumulation at G2/M phase after 12 hrs by propidium iodide staining-based FACS analysis; assay type: functional
[10] = tested on: HCT-116; assay: Cell cycle arrest in human HCT116 cells assessed as reduction in G0/G1 phase after 12 hrs by propidium iodide staining-based FACS analysis; assay type: functional
[11] = tested on: HCT-116; assay: Cell cycle arrest in human HCT116 cells assessed as accumulation at G2/M phase at 1 uM after 12 hrs by propidium iodide staining-based FACS analysis (reference value: 20.40 to 22.32 %); assay type: functional
[12] = species: Homo sapiens; assay: Induction of microtubule depolymerization in human PC3 interphase cells at 5 uM after 24 hrs by DAPI staining-based immunofluorescence microscopic analysis; assay type: cell-based
Method in brief: (§2)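 PC-3 cells grown on chamber slides 36 h, then treated 24 h (test agents 2, 5 or 10 μM; reference agents 200 nM); fixed in 4% paraformaldehyde, permeabilized with 0.5% Triton X-100, stained with anti-α-tubulin monoclonal plus FITC secondary and DAPI for nuclei; spindle and microtubule morphology by fluorescence microscopy.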

[13] = species: Homo sapiens; assay: Induction of microtubule depolymerization in human PC3 mitotic cells assessed as abnormal spindles at 5 uM after 24 hrs by DAPI staining-based immunofluorescence microscopic analysis; assay type: cell-based; method in brief: as §2
[14] = molecular target: Tubulin (Homo sapiens) (UniProt P68371+Q9H4B7+P0DPH7+P68366+Q13509+Q71U36+P04350+Q3ZCM7+P07437+P68363+Q9BQE3+Q6PEY2+Q13885+Q9BVA1+Q9BUF5); assay: Inhibition of tubulin (unknown origin) polymerization assessed as destabilization of microtubule at 15 uM by fluorescence assay; assay type: protein-complex assay
Method in brief: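 Cell-free tubulin polymerization kit; tubulin mixed with DMSO control, 500 μM CaCl2, 3 μM paclitaxel or test compounds at 15 or 30 μM; polymerization followed kinetically by fluorescence, excitation 340 nm, emission 420 nm, in a temperature-regulated fluorimeter. Three independent experiments in triplicate.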

[15] = tested on: HCT-116; assay: Induction of apoptosis in human HCT116 cells assessed as late apoptotic cells at 2 uM after 24 hrs by AnnexinV-FITC/PI staining-based flow cytometry (reference value: 2.53 %); assay type: functional
[16] = tested on: HCT-116; assay: Induction of apoptosis in human HCT116 cells assessed as early apoptotic cells at 2 uM after 24 hrs by AnnexinV-FITC/PI staining-based flow cytometry (reference value: 2.17 %); assay type: functional
[17] = tested on: HCT-116; assay: Induction of apoptosis in human HCT116 cells assessed as late apoptotic cells at 1 uM after 24 hrs by AnnexinV-FITC/PI staining-based flow cytometry (reference value: 2.53 %); assay type: functional
[18] = tested on: HCT-116; assay: Induction of apoptosis in human HCT116 cells assessed as early apoptotic cells at 1 uM after 24 hrs by AnnexinV-FITC/PI staining-based flow cytometry (reference value: 2.17 %); assay type: functional
[19] = tested on: HCT-116; assay: Induction of apoptosis in human HCT116 cells at 2 uM after 24 hrs by AnnexinV-FITC/PI staining-based flow cytometry; assay type: functional
[20] = tested on: HCT-116; assay: Induction of apoptosis in human HCT116 cells at 1 uM after 24 hrs by AnnexinV-FITC/PI staining-based flow cytometry; assay type: functional
[21] = tested on: HCT-116; assay: Induction of apoptosis in human HCT116 cells after 24 hrs by AnnexinV-FITC/PI staining-based flow cytometry; assay type: functional, cell-based
[22] = tested on: T47D; assay: Cytotoxicity against human T47D cells; assay type: functional
Method in brief: (§3)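 NCI-60 human tumor cell line screen run by standard NCI protocol: single-dose prescreen at 10 μM, then multi-dose testing of compounds giving over 50% growth inhibition; GI50 = concentration for 50% growth inhibition.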

[23] = tested on: DU-145; assay: Cytotoxicity against human DU145 cells; assay type: functional; method in brief: as §3
[24] = tested on: OVCAR-3; assay: Cytotoxicity against human OVCAR3 cells; assay type: functional; method in brief: as §3
[25] = tested on: RXF 393; assay: Cytotoxicity against human RXF393 cells; assay type: functional; method in brief: as §3
[26] = tested on: LOX IMVI; assay: Cytotoxicity against human LOXIMVI cells; assay type: functional
[27] = tested on: SNB-19; assay: Cytotoxicity against human SNB19 cells; assay type: functional; method in brief: as §3
[28] = tested on: NCI-H322M; assay: Cytotoxicity against human NCI-H322M cells; assay type: functional; method in brief: as §3
[29] = tested on: HCT-116; assay: Cytotoxicity against human HCT116 cells; assay type: functional; method in brief: as §3

C=C1C(=O)C[C@H](OC(C)=O)[C@@]2(C)[C@@H](OC(C)=O)[C@H](OC(=O)c3ccccc3)C3=C(C)[C@@H](OC(=O)[C@H](O)[C@@H](NC(=O)OC(C)(C)C)c4ccccc4)C[C@@]3(C(C)(C)O)[C@@H](OC(C)=O)[C@H]12
inhibition [1]: 28% | inhibition [2]: 12% | inhibition [3]: 9% | inhibition [4]: Dose-dependent effect | Activity [5]: 50.3% | Activity [6]: 51.25% | Activity [7]: 16.39% | Activity [8]: 20.48% | Activity [9]: Dose-dependent effect | Activity [10]: Dose-dependent effect | Activity [11]: 26.14% | Activity [12]: Active | Activity [13]: Active | inhibition [14]: Active | Activity [15]: 14.64% | Activity [16]: 5.72% | Activity [17]: 5.24% | Activity [18]: 3.3% | Activity [19]: 19.87% | Activity [20]: 4.93% | Activity [21]: Dose-dependent effect | GI50 [22]: 1880 nM | GI50 [23]: 1890 nM | GI50 [24]: 1690 nM | GI50 [25]: 1330 nM | GI50 [26]: 1700 nM | GI50 [27]: 27500 nM | GI50 [28]: 18800 nM | GI50 [29]: 1120 nM
